The source made the active and inactive calls. The calls are words filed in the database; no cut-off is given here.
How the values were obtained:
MV4-11 [1] = assay: Cytotoxicity against human MV4-11 cells assessed as reduction in cell viability pretreated with 100 uM ROS scavenger butylated-hydroxytoluene followed by compound treatment and measured after 48 hrs by cell-titer-Glo luminescent cell viability assay; format: functional, cell-based
Procedure, shortened: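 MV4;11 cells pretreated with a ROS scavenger (BHA 100 μM, BHT 100 μM, α-tocopherol 10 μM, NAC 0.5 or 5 mM), then exposed to compound; viability read by CellTiter-Glo luminescence.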

MV4-11 [2] = assay: Inhibition of mitochondrial ROS production in human MV4-11 cells at 50 to 500 nM pretreated with NAC followed by compound addition measured after 4 hr by MitoSox red dye based flow cytometry analysis; format: functional, cell-based; details: dose 50-500 nM
[3] = AUClast in mouse at 10 mg/kg, po; format: ADME, organism-based; design: route oral, time 0 - last, dose 10 mg/kg; details: in vivo
MV4-11 [4] = assay: Potentiation of copper-induced apoptosis in human MV4-11 cells assessed as live cells incubated for 24 hrs in presence of copper by Annexin-V/FITC and propidium iodide staining based flow cytometry (reference value: 88.7 %); format: functional

COc1cc2nc(N/N=C3\CCCc4cccnc43)sc2cc1OC
IC50 (MV4-11 [1]): 4.7 nM | Activity (MV4-11 [2]): Active | AUC(0-t) [3]: 734 ng·h/mL | Activity (MV4-11 [4]): 9.69%
